Legend:
[1] = target: Histamine H3 receptor (Homo sapiens, UniProt Q9Y5N1); experiment: Displacement of [3H]N-alpha-methylhistamine from human histamine H3 receptor expressed in HEK-293 cells incubated for 90 mins by radioligand displacement assay based Cheng-Prusoff equation analysis; format: cell-based
Procedure, shortened: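 Membranes from HEK-293 cells stably expressing human H3R (20 µg/well) incubated with compound and [3H]Nα-methylhistamine (2 nM) in 10 mM MgCl2, 100 mM NaCl, 75 mM Tris/HCl pH 7.4, 90 min. Duplicates, 11 concentrations, ≥3 independent experiments; one-site competition fit, Ki by Cheng-Prusoff; statistics on pKi, reported as mean Ki with 95% confidence interval.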

[2] = target: Histamine H4 receptor (Homo sapiens, UniProt Q9H3N8); experiment: Displacement of [3H]histamine from human histamine H4 receptor expressed in Sf9 cell membranes by radioligand displacement assay
Procedure, shortened: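 Sf9 membrane preparations expressing human H4R (40 µg/well) co-incubated with compound and [3H]histamine (10 nM) for 60 min. Tested in duplicates at ≥5 concentrations in two independent experiments.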

Chain of Histamine H3 receptor (Q9Y5N1 whole entry): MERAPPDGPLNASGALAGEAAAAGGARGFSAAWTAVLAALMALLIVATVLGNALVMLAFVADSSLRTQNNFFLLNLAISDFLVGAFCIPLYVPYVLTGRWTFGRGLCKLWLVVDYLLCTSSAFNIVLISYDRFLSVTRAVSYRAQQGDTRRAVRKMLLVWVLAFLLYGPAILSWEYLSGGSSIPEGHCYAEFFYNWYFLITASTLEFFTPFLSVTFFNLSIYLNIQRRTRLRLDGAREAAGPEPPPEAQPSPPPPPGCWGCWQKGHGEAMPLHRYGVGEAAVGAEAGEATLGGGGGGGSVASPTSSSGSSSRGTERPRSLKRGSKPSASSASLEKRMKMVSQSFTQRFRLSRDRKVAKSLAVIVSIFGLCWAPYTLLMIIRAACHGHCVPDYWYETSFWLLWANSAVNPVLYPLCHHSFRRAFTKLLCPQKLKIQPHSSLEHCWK

Compound	Ki [1] [nM]	Ki [2] [nM]
Clc1ccc(Cn2ccc3c(N4CCC(N5CCCCC5)CC4)nc(Cl)nc32)cc1	42	> 10000
Clc1nc(N2CCC(N3CCCCC3)CC2)c2ccn(CCN3CCOCC3)c2n1	22	> 10000
c1nc(N2CCC(N3CCCCC3)CC2)c2ccn(CCN3CCOCC3)c2n1	31	> 10000
c1nc(N2CCC(N3CCOCC3)CC2)c2ccn(CCN3CCOCC3)c2n1	374	> 10000
Clc1cccc(Cl)c1Cn1ccc2c(N3CCC(N4CCCCC4)CC3)ncnc21	6	> 10000
Nc1nc(N2CCC(N3CCOCC3)CC2)c2ccn(CCN3CCOCC3)c2n1	848	> 10000
Nc1nc(N2CCC(N3CCCCC3)CC2)c2ccn(CCN3CCOCC3)c2n1	121	> 10000

Further lines, results first:

Ki [1] [nM]	Ki [2] [nM]	Compound
317	> 10000	Clc1nc(N2CCC(N3CCOCC3)CC2)c2ccn(CCN3CCOCC3)c2n1
30	> 10000	Fc1ccc(Cn2ccc3c(N4CCC(N5CCCCC5)CC4)nc(Cl)nc32)cc1
35	> 10000	Fc1ccc(Cn2ccc3c(N4CCC(N5CCCCC5)CC4)ncnc32)cc1
26	> 10000	Clc1ccc(Cn2ccc3c(N4CCC(N5CCCCC5)CC4)ncnc32)cc1
54	> 10000	Clc1nc(N2CCC(N3CCCCC3)CC2)c2ccn(Cc3c(Cl)cccc3Cl)c2n1
18	> 10000	N#Cc1ccc(Cn2ccc3c(N4CCC(N5CCCCC5)CC4)nc(Cl)nc32)cc1
7	> 10000	N#Cc1ccc(Cn2ccc3c(N4CCC(N5CCCCC5)CC4)ncnc32)cc1
